Measured values as given in ChEMBL document CHEMBL3352307, “Bioactive anthraquinone derivatives from the mangrove-derived fungus Stemphylium sp. 33231” (J Nat Prod, 2014).
Values after ≈ are worked out from the molar mass of the structure shown.

Tests used:
Staphylococcus = test: Antimicrobial activity against Staphylococcus albus ATCC 8799 by broth dilution assay; type: functional
In short: (§1)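 Conventional broth dilution run on the seven terrestrial pathogenic bacterial strains, with ciprofloxacin as positive control.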

Escherichia coli = test: Antimicrobial activity against Escherichia coli ATCC 25922 by broth dilution assay; type: functional; in short: as §1
Micrococcus = test: Antimicrobial activity against Micrococcus tetragenus ATCC 13623 by broth dilution assay; type: functional; in short: as §1
Staphylococcus aureus = test: Antimicrobial activity against Staphylococcus aureus ATCC 6538 by broth dilution assay; type: functional; in short: as §1
Bacillus cereus = test: Antimicrobial activity against Bacillus cereus ATCC 14579 by broth dilution assay; type: functional; in short: as §1
Kocuria rhizophila = test: Antimicrobial activity against Kocuria rhizophila ATCC 9341 by broth dilution assay; type: functional; in short: as §1
A549 = test: Cytotoxic activity against human A549 cells by MTT assay; type: functional, cell-based
In short: (§2)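 MTT viability read-out on mouse melanoma B16F10 and human lung adenocarcinoma A549 lines, with epirubicin as positive control. Activity is given as IC50.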

Bacillus subtilis = test: Antimicrobial activity against Bacillus subtilis ATCC 6633 by broth dilution assay; type: functional; in short: as §1
[1] = Cytotoxic activity against mouse B16F10 cells by MTT assay; type: functional, cell-based; settings: B16-F10; in short: as §2
[2] = Staphylococcus, ATCC 8799, read-out: MIC
[3] = Escherichia coli, ATCC 25922, read-out: MIC
[4] = Micrococcus, ATCC 13623, read-out: MIC
[5] = Kocuria rhizophila, ATCC 9341, read-out: MIC
[6] = Bacillus subtilis, ATCC 6633, read-out: MIC
[7] = Staphylococcus aureus, ATCC 6538, read-out: MIC
[8] = Bacillus cereus, ATCC 14579, read-out: MIC

Row | SMILES | MIC (Staphylococcus; [2]) [µM] | MIC (Escherichia coli; [3]) [µM] | MIC (Micrococcus; [4]) [µM] | MIC (Kocuria rhizophila; [5]) [µM] | MIC (Bacillus subtilis; [6]) [µM] | MIC (Staphylococcus aureus; [7]) [µM] | MIC (Bacillus cereus; [8]) [µM] | MIC (Staphylococcus) [µM] | MIC (Micrococcus) [µM] | MIC (Kocuria rhizophila) [µM] | MIC (Bacillus subtilis) [µM] | MIC (Staphylococcus aureus) [µM] | MIC (Bacillus cereus) [µM] | IC50 (A549) [µM] | IC50 [1] [µM] | MIC (Escherichia coli) [µM]
1 | COc1cc(O)c2c(c1-c1c(OC)cc(O)c3c1C(=O)C1=C(C3=O)[C@@H](O)[C@H](O)[C@](C)(O)[C@H]1O)C(=O)C1=C(C2=O)[C@H](O)[C@@H](O)[C@@](C)(O)[C@@H]1O (single isomer, unassigned; atropisomer 2) | > 10 | 5 (≈ 3.35 µg/mL) | > 10 | – | – | – | – | – | – | – | – | >10 | 2.5 (≈ 1.68 µg/mL) | – | – | –
2 | COc1cc(O)c2c(c1)[C@H](O)[C@@H]1[C@H](C[C@@H](OC(C)=O)[C@@](C)(O)[C@@H]1O)C2=O | > 10 | > 10 | > 10 | > 10 | > 10 | > 10 | > 10 | – | – | – | – | – | – | > 10 | > 10 | –
3 | COc1cc(O)c2c(c1)C(=O)C1=C(C2=O)[C@H](O)[C@@H](O)[C@@](C)(O)[C@@H]1O [ALTERSOLANOL A] | > 10 | 4.1 (≈ 1.38 µg/mL) | 8.2 (≈ 2.76 µg/mL) | > 10 | 4.1 (≈ 1.38 µg/mL) | 2.07 (≈ 0.696 µg/mL) | > 10 | – | – | – | – | – | – | > 10 | > 10 | –
4 | COc1cc(O)c2c(c1)[C@H](O)[C@@H]1[C@@H](C2=O)[C@H](O)[C@@H](O)[C@@](C)(O)[C@@H]1O [AMPELANOL] | > 10 | > 10 | > 10 | > 10 | > 10 | > 10 | > 10 | – | – | – | – | – | – | – | – | –
5 | COc1cc(O)c2c(c1)C(=O)c1cc(C)c(O)cc1C2=O [MACROSPORIN] | > 10 | 4.6 (≈ 1.31 µg/mL) | 4.6 (≈ 1.31 µg/mL) | > 10 | > 10 | 9.2 (≈ 2.62 µg/mL) | > 10 | – | – | – | – | – | – | > 10 | > 10 | –
6 | COc1cc(O)c2c(c1)C(=O)c1cc(C)c(OS(=O)(=O)O)cc1C2=O | > 10 | > 10 | > 10 | > 10 | > 10 | > 10 | > 10 | – | – | – | – | – | – | > 10 | > 10 | –
7 | COc1cc(O)c2c(c1-c1c(OC)cc(O)c3c1C(=O)C1=C(C3=O)[C@@H](O)[C@H](O)[C@](C)(O)[C@H]1O)C(=O)C1=C(C2=O)[C@H](O)[C@@H](O)[C@@](C)(O)[C@@H]1O (atropisomer, axis not shown) | – | – | – | > 10 | > 10 | 5 (≈ 3.35 µg/mL) | – | – | – | – | – | – | 10 (≈ 6.71 µg/mL) | > 10 | > 10 | 7.5 (≈ 5.03 µg/mL)
8 | COc1cc(O)c2c(c1)[C@H](O)[C@@H]1C(=C[C@@H](O)[C@@](C)(O)[C@@H]1O)C2=O | > 10 | > 10 | > 10 | > 10 | > 10 | > 10 | > 10 | – | – | – | – | – | – | > 10 | > 10 | –
9 | COc1cc(O)c2c(c1)[C@H](O)[C@H]1C[C@](C)(O)[C@H](O)C[C@@H]1C2=O [TETRAHYDROALTERSOLANOL B] | > 10 | 7.3 (≈ 2.25 µg/mL) | > 10 | > 10 | > 10 | > 10 | > 10 | – | – | – | – | – | – | – | – | –
10 | COc1cc(O)c2c(c1)C(=O)C1=C(C[C@@H](O)[C@@](C)(O)C1)C2=O [ALTERSOLANOL B] | > 10 | 7.8 (≈ 2.37 µg/mL) | > 10 | 7.8 (≈ 2.37 µg/mL) | 7.8 (≈ 2.37 µg/mL) | 7.8 (≈ 2.37 µg/mL) | > 10 | – | – | – | – | – | – | > 10 | > 10 | –
11 | O=C(O)c1cn(C2CC2)c2cc(N3CCNCC3)c(F)cc2c1=O [CIPROFLOXACIN] | 0.6 (≈ 0.199 µg/mL) | 0.3 (≈ 0.0994 µg/mL) | 0.3 (≈ 0.0994 µg/mL) | 0.3 (≈ 0.0994 µg/mL) | 0.6 (≈ 0.199 µg/mL) | 0.16 (≈ 0.053 µg/mL) | 0.6 (≈ 0.199 µg/mL) | – | – | – | – | – | – | – | – | –
12 | COc1cc(O)c2c(c1)C(=O)C1=C(C[C@@H](O)[C@@](C)(O)[C@@H]1O)C2=O [ALTERSOLANOL C] | > 10 | > 10 | > 10 | > 10 | 8.8 (≈ 2.82 µg/mL) | > 10 | > 10 | – | – | – | – | – | – | – | – | –

Now from value to compound, other results behind:

Row | MIC (Staphylococcus; [2]) [µM] | MIC (Escherichia coli; [3]) [µM] | MIC (Micrococcus; [4]) [µM] | MIC (Kocuria rhizophila; [5]) [µM] | MIC (Bacillus subtilis; [6]) [µM] | MIC (Staphylococcus aureus; [7]) [µM] | MIC (Bacillus cereus; [8]) [µM] | MIC (Staphylococcus) [µM] | MIC (Micrococcus) [µM] | MIC (Kocuria rhizophila) [µM] | MIC (Bacillus subtilis) [µM] | SMILES | MIC (Staphylococcus aureus) [µM] | MIC (Bacillus cereus) [µM] | IC50 (A549) [µM] | IC50 [1] [µM] | MIC (Escherichia coli) [µM]
13 | – | – | – | – | – | – | – | > 10 | > 10 | > 10 | > 10 | COc1cc(O)c2c(c1-c1c(OC)cc(O)c3c1C(=O)c1cc(C)c(O)cc1C3=O)C(=O)C1=C(C2=O)[C@H](O)[C@@H](O)[C@@](C)(O)[C@@H]1O (single isomer, unassigned; atropisomer 2) [ALTERPORRIOL A/B] | > 10 | > 10 | > 10 | > 10 | > 10
14 | > 10 | > 10 | > 10 | > 10 | > 10 | > 10 | 7.9 (≈ 4.89 µg/mL) | – | – | – | – | COc1cc(O)c2c(c1-c1c(OC)cc(O)c3c1C(=O)c1cc(C)c(O)cc1C3=O)C(=O)C1=C(C2=O)[C@H](O)[C@@H](O)[C@@](C)(O)[C@@H]1O (single isomer, unassigned; atropisomer 1) [ALTERPORRIOL A/B] | – | – | – | – | –
15 | > 10 | > 10 | > 10 | > 10 | > 10 | > 10 | > 10 | – | – | – | – | COc1cc2c(c(O)c1-c1c(OC)cc(O)c3c1C(=O)C1=C(C[C@@H](O)[C@@](C)(O)[C@@H]1O)C3=O)C(=O)C1=C(C[C@](C)(O)[C@H](O)C1)C2=O | – | – | – | – | –
16 | > 10 | > 10 | > 10 | > 10 | > 10 | > 10 | > 10 | – | – | – | – | COc1cc(O)c2c(c1)C(=O)c1cc(C)c(O)c(-c3c(OC)cc(O)c4c3C(=O)c3cc(C)c(O)cc3C4=O)c1C2=O (single isomer, unassigned; atropisomer 2) | – | – | – | – | –
17 | > 10 | > 10 | > 10 | > 10 | > 10 | > 10 | 8.1 (≈ 4.59 µg/mL) | – | – | – | – | COc1cc(O)c2c(c1)C(=O)c1cc(C)c(O)c(-c3c(O)c(C)cc4c3C(=O)c3c(O)cc(OC)cc3C4=O)c1C2=O | – | – | > 10 | > 10 | –
18 | > 10 | > 10 | > 10 | > 10 | > 10 | > 10 | > 10 | – | – | – | – | COc1cc(O)c2c(c1-c1c(OC)cc(O)c3c1C(=O)C1=C(C[C@@H](O)[C@@](C)(O)[C@@H]1O)C3=O)C(=O)C1=C(C[C@@H](O)[C@@](C)(O)[C@@H]1O)C2=O | – | – | – | – | –
19 | > 10 | > 10 | > 10 | > 10 | > 10 | > 10 | > 10 | – | – | – | – | COc1cc(O)c2c(c1)C(=O)c1cc(C)c(O)c(-c3c(OC)cc4c(c3O)C(=O)c3cc(O)c(C)cc3C4=O)c1C2=O [ALTERPORRIOL Q] | – | – | > 10 | > 10 | –
20 | > 10 | > 10 | > 10 | > 10 | > 10 | > 10 | > 10 | – | – | – | – | COc1cc(O)c2c(c1)C(=O)c1cc(C)c(O)c(-c3c(OC)cc(O)c4c3C(=O)C3=C(C[C@@H](O)[C@@](C)(O)[C@@H]3O)C4=O)c1C2=O | – | – | > 10 | > 10 | –
